This is an account of results in ChEMBL document CHEMBL3044844, “Synthesis and antimicrobial evaluation of some novel 1,2,4-triazole and 1,3,4-thiadiazole derivatives” (2013).

Structures are written as SMILES. ≈ marks a conversion by molar mass, not a printed value.

What all share (type): functional
The subject of one assay is Micrococcus luteus. Nature of the assay: Antibacterial activity against Micrococcus luteus ATCC 10240 assessed as growth inhibition after 18 hr by CLSI broth microdilution method. Particulars: ATCC 10240, 18 h. The gist of the method: (§1)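 Inoculum: 0.5 McFarland suspension (150 × 10^6 CFU/mL) in sterile 0.85 % NaCl, 2 μL into 198 μL Mueller–Hinton broth. Compound stocks in DMSO; twofold dilutions, final 0.24–1,000 μg/mL. Incubated 35 °C, 18 h; OD600 read. MIC taken as lowest concentration with no visible growth. Controls: compound-free broth with DMSO, and bacteria-free compound blanks.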
In general terms: Dilution methods test growth across graded concentrations, often in twofold steps.

In assay [1] the test system is Staphylococcus aureus. Nature of the assay: Antibacterial activity against Staphylococcus aureus ATCC 25923 assessed as growth inhibition after 18 hr by CLSI broth microdilution method. Particulars: ATCC 25923, 18 h. The gist of the method:
as §1

For assay [2], the system named is Staphylococcus aureus. Nature of the assay: Antibacterial activity against Staphylococcus aureus ATCC 6538 assessed as growth inhibition after 18 hr by CLSI broth microdilution method. Particulars: ATCC 6538, 18 h. The gist of the method: as §1
The next assay concerns Bacillus spizizenii. Nature of the assay: Antibacterial activity against Bacillus subtilis subsp. spizizenii ATCC 6633 assessed as growth inhibition after 18 hr by CLSI broth microdilution method. Particulars: ATCC 6633, 18 h. In outline:
as §1

The subject of assay [3] is Staphylococcus epidermidis. Nature of the assay: Antibacterial activity against Staphylococcus epidermidis ATCC 12228 assessed as growth inhibition after 18 hr by CLSI broth microdilution method. Particulars: ATCC 12228, 18 h. In outline:
as §1

The test system of another assay is Bacillus cereus. Nature of the assay: Antibacterial activity against Bacillus cereus ATCC 10876 assessed as growth inhibition after 18 hr by CLSI broth microdilution method. Particulars: ATCC 10876, 18 h. The gist of the method: as §1

As a reminder, the MIC is the lowest concentration found to suppress growth. As to `COc1ccc(-n2c(S)nnc2CSc2nnc(-c3ccccc3)n2-c2ccccc2)cc1`, the MIC in the assay with Micrococcus luteus is more than 1000 µg/mL; in the assay with Staphylococcus aureus [1] it was 1000 µg/mL (≈ 2120 µM); in the assay with Staphylococcus aureus [2] it was more than 1000 µg/mL; in the assay with Bacillus spizizenii, more than 1000 µg/mL; in assay [3] it was more than 1000 µg/mL; in the assay with Bacillus cereus it was 500 µg/mL (≈ 1060 µM).

`Sc1nnc(CSc2nnc(-c3ccccc3)n2-c2ccccc2)n1-c1ccccc1`: the MIC in the assay on Micrococcus luteus is more than 1000 µg/mL; in the assay with Staphylococcus aureus [1] it was 1000 µg/mL (≈ 2260 µM); with Staphylococcus aureus [2], more than 1000 µg/mL; with Bacillus spizizenii it was more than 1000 µg/mL; in assay [3], more than 1000 µg/mL; with Bacillus cereus it was 500 µg/mL (≈ 1130 µM).

For `O=C(CSc1nnc(-c2ccccc2)n1-c1ccccc1)NNC(=S)NC1CCCCC1`, the minimum inhibitory concentration (MIC) in the assay with Micrococcus luteus was 1000 µg/mL (≈ 2140 µM); with Staphylococcus aureus [1] it was more than 1000 µg/mL; with Staphylococcus aureus [2], more than 1000 µg/mL; in the assay with Bacillus spizizenii it was 1000 µg/mL (≈ 2140 µM); in assay [3], more than 1000 µg/mL; in the assay with Bacillus cereus it was 1000 µg/mL (≈ 2140 µM).

As to `COc1ccc(CNC(=S)NNC(=O)CSc2nnc(-c3ccccc3)n2-c2ccccc2)cc1`, the MIC in the assay on Micrococcus luteus amounted to 1000 µg/mL (≈ 1980 µM); with Staphylococcus aureus [1] it was 500 µg/mL (≈ 991 µM); in the assay on Staphylococcus aureus [2] it was 1000 µg/mL (≈ 1980 µM); in the assay on Bacillus spizizenii it was 500 µg/mL (≈ 991 µM); in assay [3] it was 500 µg/mL (≈ 991 µM); in the assay on Bacillus cereus, 1000 µg/mL (≈ 1980 µM).

Turning to `CCOC(=O)NC(=S)NNC(=O)CSc1nnc(-c2ccccc2)n1-c1ccccc1`, the MIC in the assay with Micrococcus luteus is 1000 µg/mL (≈ 2190 µM); with Staphylococcus aureus [1], more than 1000 µg/mL; with Staphylococcus aureus [2] it was more than 1000 µg/mL; in the assay on Bacillus spizizenii, 500 µg/mL (≈ 1100 µM); in assay [3], 1000 µg/mL (≈ 2190 µM); in the assay on Bacillus cereus, 500 µg/mL (≈ 1100 µM).

Turning to `O=C(CSc1nnc(-c2ccccc2)n1-c1ccccc1)NNC(=S)NC(=O)c1ccccc1`, the minimal inhibitory concentration (MIC) in the assay on Micrococcus luteus is 125 µg/mL (≈ 256 µM); with Staphylococcus aureus [1], 31.2 µg/mL (≈ 64 µM); in the assay with Staphylococcus aureus [2], 250 µg/mL (≈ 512 µM); in the assay with Bacillus spizizenii it was 250 µg/mL (≈ 512 µM); in assay [3], 125 µg/mL (≈ 256 µM); in the assay on Bacillus cereus, 125 µg/mL (≈ 256 µM).

With `C=CCn1c(CSc2nnc(-c3ccccc3)n2-c2ccccc2)n[nH]c1=S`, the MIC (in the assay with Micrococcus luteus; with Staphylococcus aureus [1]; with Staphylococcus aureus [2]; in the assay on Bacillus spizizenii; in assay [3]; in the assay with Bacillus cereus) was 1000 µg/mL (≈ 2460 µM) throughout.

For the molecule `S=c1[nH]nc(CSc2nnc(-c3ccccc3)n2-c2ccccc2)n1C1CCCCC1`, the MIC with Micrococcus luteus came out at 250 µg/mL (≈ 557 µM); in the assay with Staphylococcus aureus [1], 500 µg/mL (≈ 1110 µM); with Staphylococcus aureus [2], 250 µg/mL (≈ 557 µM); in the assay on Bacillus spizizenii it was 500 µg/mL (≈ 1110 µM); in assay [3], 500 µg/mL (≈ 1110 µM); in the assay with Bacillus cereus, 1000 µg/mL (≈ 2230 µM).

As to `S=c1[nH]nc(CSc2nnc(-c3ccccc3)n2-c2ccccc2)n1Cc1ccccc1`, the MIC in the assay with Micrococcus luteus was 1000 µg/mL (≈ 2190 µM); in the assay with Staphylococcus aureus [1], 1000 µg/mL (≈ 2190 µM); in the assay on Staphylococcus aureus [2], 1000 µg/mL (≈ 2190 µM); in the assay with Bacillus spizizenii, more than 1000 µg/mL; in assay [3], 1000 µg/mL (≈ 2190 µM); with Bacillus cereus, more than 1000 µg/mL.

As for `COc1ccc(Cn2c(CSc3nnc(-c4ccccc4)n3-c3ccccc3)n[nH]c2=S)cc1`, the minimal inhibitory concentration (MIC) is more than 1000 µg/mL with Micrococcus luteus; more than 1000 µg/mL in the assay on Staphylococcus aureus [1]; 1000 µg/mL (≈ 2050 µM) with Staphylococcus aureus [2]; more than 1000 µg/mL with Bacillus spizizenii; more than 1000 µg/mL in assay [3]; more than 1000 µg/mL in the assay with Bacillus cereus.

`c1ccc(CNc2nnc(CSc3nnc(-c4ccccc4)n3-c3ccccc3)s2)cc1`: the MIC with Micrococcus luteus stood at 125 µg/mL (≈ 274 µM); in the assay on Staphylococcus aureus [1] it was 250 µg/mL (≈ 548 µM); in the assay on Bacillus spizizenii it was 15.6 µg/mL (≈ 34.2 µM); in assay [3], 500 µg/mL (≈ 1100 µM).

In the case of `CO/N=C(\C(=O)N[C@@H]1C(=O)N2C(C(=O)O)=C(COC(N)=O)CS[C@H]12)c1ccco1` [CEFUROXIME], the minimum inhibitory concentration (MIC) with Micrococcus luteus was determined as 0.49 µg/mL (≈ 1.15 µM); in the assay with Staphylococcus aureus [1], 0.49 µg/mL (≈ 1.15 µM); in the assay on Staphylococcus aureus [2], 1.95 µg/mL (≈ 4.59 µM); in the assay on Bacillus spizizenii, 0.49 µg/mL (≈ 1.15 µM); in assay [3] it was 0.24 µg/mL (≈ 0.566 µM); with Bacillus cereus, 62.5 µg/mL (≈ 147 µM).
